{
  "source": "ChEMBL document CHEMBL1139000",
  "about": "“N-Glycosyl-thiophene-2-carboxamides: effects on endothelial cell growth in the presence and absence of bFGF--a significant increase in potency using per-O-acetylated sugar analogues” (2006)",
  "key": {"AEC [1]": {"system": "AEC", "assay": "Antiproliferative activity against 10% FBS-induced BAEC at 16 uM after 24 hrs assessed by inhibition of [3H]thymidine uptake", "type": "functional, Bos taurus", "design": "scale not given: the % may be the effect or the level left", "outline": "(§1)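 Bovine aortic endothelial cells seeded at 30,000 cells/well in complete medium (10% foetal bovine serum) and allowed 24 h adhesion. Compounds then added and cells cultured 20 h at 37 °C, 5% CO2. [3H]thymidine pulse for a further 4 h (24 h total exposure). Cells lysed with 0.1 N NaOH and incorporated label counted by scintillation. Values are % of control-treated cells, mean ± SEM of three separate experiments, each in triplicate.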"}, "AEC [2]": {"system": "AEC", "assay": "Antiproliferative activity against 10% FBS-induced BAEC at 3.3 uM after 24 hrs assessed by inhibition of [3H]thymidine uptake", "type": "functional, cell-based", "conditions": "Bos taurus", "outline": "as §1"}, "AEC [3]": {"system": "AEC", "assay": "Antiproliferative activity against bFGF-stimulated BAEC at 80 uM after 48 hrs assessed by inhibition of [3H]thymidine uptake", "type": "functional, cell-based", "conditions": "Bos taurus", "outline": "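BAECs seeded at 30,000 cells/well and starved 24 h in 0.5% foetal bovine serum. Then incubated 48 h with bFGF (10 ng/mL) with or without compound. [3H]thymidine (2 µCi/mL) added for the last 4 h. Lysis in 0.1 N NaOH, scintillation counting. Triplicate values from three separate experiments; Student's t test against control and against bFGF treatment.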"}, "AEC [4]": {"system": "AEC", "assay": "Antiproliferative activity against 10% FBS-induced BAEC at 80 uM after 24 hrs assessed by inhibition of [3H]thymidine uptake", "type": "functional, Bos taurus", "design": "scale not given: the % may be the effect or the level left", "outline": "as §1"}, "AEC [5]": {"system": "AEC", "assay": "Antiproliferative activity against 10% FBS-induced BAEC at 500 uM after 24 hrs assessed by inhibition of [3H]thymidine uptake relative to control", "type": "functional, Bos taurus", "design": "scale not given: the % may be the effect or the level left", "outline": "as §1"}, "AEC [6]": {"system": "AEC", "assay": "Antiproliferative activity against 10% FBS-induced BAEC upto 80 uM after 24 hrs assessed by inhibition of [3H]thymidine uptake", "type": "functional, cell-based", "conditions": "Bos taurus", "outline": "as §1"}, "AEC [7]": {"system": "AEC", "assay": "Antiproliferative activity against 10% FBS-induced BAEC at 500 uM after 24 hrs assessed by inhibition of [3H]thymidine uptake", "type": "functional, Bos taurus", "design": "scale not given: the % may be the effect or the level left", "outline": "as §1"}, "AEC [8]": {"system": "AEC", "assay": "Antiproliferative activity against 10% FBS-induced BAEC at 100 uM after 24 hrs assessed by inhibition of [3H]thymidine uptake", "type": "functional, Bos taurus", "design": "scale not given: the % may be the effect or the level left", "outline": "as §1"}},
  "note": "Active and inactive are the calls of the source. No cut-off for these calls is given here.",
  "data": [
    {"smiles": "CCc1ccc(C(=O)N[C@@H]2O[C@H](COC(C)=O)[C@@H](OC(C)=O)[C@H](OC(C)=O)[C@H]2OC(C)=O)s1", "values": [
      {"measurement": "Activity", "setting": "AEC [1]", "value": 21, "unit": "%"},
      {"measurement": "Activity", "setting": "AEC [2]", "value": "inactive"},
      {"measurement": "Activity", "setting": "AEC [3]", "value": "Active"},
      {"measurement": "Activity", "setting": "AEC [4]", "value": 41, "unit": "%"}
    ]},
    {"smiles": "O=C(N[C@@H]1O[C@H](CO)[C@@H](O)[C@H](O)[C@H]1O)c1ccc(Br)s1", "values": [
      {"measurement": "Activity", "setting": "AEC [5]", "value": 65, "unit": "%"}
    ]},
    {"smiles": "CCc1ccc(C(=O)N[C@@H]2O[C@H](CO)[C@@H](O)[C@H](O)[C@H]2O)s1", "values": [
      {"measurement": "Activity", "setting": "AEC [5]", "value": 80.3, "unit": "%"},
      {"measurement": "Activity", "setting": "AEC [6]", "value": "inactive"}
    ]},
    {"smiles": "C#Cc1ccsc1C(=O)N[C@@H]1O[C@H](CO)[C@@H](O)[C@H](O)[C@H]1O", "values": [
      {"measurement": "Activity", "setting": "AEC [5]", "value": 79.75, "unit": "%"}
    ]},
    {"smiles": "Cc1ccc(C(=O)N[C@@H]2O[C@H](CO)[C@@H](O)[C@H](O)[C@H]2O)s1", "values": [
      {"measurement": "Activity", "setting": "AEC [5]", "value": 83, "unit": "%"}
    ]},
    {"smiles": "Cc1ccsc1C(=O)N[C@@H]1O[C@H](CO)[C@@H](O)[C@H](O)[C@H]1O", "values": [
      {"measurement": "Activity", "setting": "AEC [5]", "value": 84, "unit": "%"}
    ]},
    {"smiles": "O=C(N[C@@H]1O[C@H](CO)[C@@H](O)[C@H](O)[C@H]1O)c1sccc1Br", "values": [
      {"measurement": "Activity", "setting": "AEC [7]", "value": 25, "unit": "%"},
      {"measurement": "Activity", "setting": "AEC [5]", "value": 75.4, "unit": "%"},
      {"measurement": "Activity", "setting": "AEC [8]", "value": 10, "unit": "%"}
    ]},
    {"smiles": "O=C(N[C@@H]1O[C@H](CO)[C@@H](O)[C@H](O)[C@H]1O)c1cccs1", "values": [
      {"measurement": "Activity", "setting": "AEC [5]; Bos taurus", "value": "inactive"}
    ]},
    {"smiles": "C#Cc1csc(C(=O)N[C@@H]2O[C@H](CO)[C@@H](O)[C@H](O)[C@H]2O)c1", "values": [
      {"measurement": "Activity", "setting": "AEC [5]", "value": 71, "unit": "%"}
    ]}
  ]
}
